Experiment [1] can be described thus: reduced viability of SK-BR-3 breast cancer cells – cell-based, 24 h, human, pilot screen (AID 572;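 active = viability at or below 10% of carrier control in both of two separate runs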;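 also: compound exposure lasted between 18 and 24 h rather than exactly 24 h; 100% = carrier-treated control wells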). The note with it: SK-BR-3 viability, CellTiter-Glo luminescence, at 10 µM, stronger effect = lower value. (ATP-based viability assays read luminescence as a measure of living cells.)
The nature of experiment [2]: HUVEC growth inhibition – cell-based, human, primary screen (AID 575).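 Also: 100% = median of untreated cell wells with 0.1% DMSO on each plate.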 The note with it: HUVEC proliferation, CellTiter-Glo luminescence, 72 h; at 10 µM; stronger effect = lower value. The method in brief: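 Test system: HUVEC primary cells. Quantity: 1250 endothelial cells in each well. Dosing: single-point 10 µM, DMSO 0.1% final. Incubation: 72 h treatment at 37 °C. Measured by: CTG luminescence. Control set: DMSO cell controls and MePR drug controls. Plate: collagen-coated 384-well format.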

Experiment [3] in a line: H69AR cell proliferation blockers – human, duplicate replicates, primary screen (AID 580;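 active = viability at or under a set limit in both replicates, limit being median viability minus 3 SD, cut at about 48% in these data, passing the limit was not always enough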;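 also: 100% = mean luminescence of untreated wells and 0% = no signal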). To be noted: H69AR lung tumor cells viability, ATP luminescence, 72 h; at 10 µM; stronger effect = lower value.
The nature of experiment [4]: MRP1 drug-resistance reversers in H69AR cells – cell-based, doxorubicin co-treatment, pilot screen (AID 601;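 active = viability loss from added drug above about 55%, and viability with drug at most 40%, in both replicates, limit read from the data, passing the limit was not always enough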). To be noted: CellTiter-Glo, 72 h, at 10 µM; for differential viability (reversal): stronger effect = higher value.
Experiment [5] can be described thus: yeast transport mutant growth inhibition pilot in 384-well plates, post-Golgi transport modulator project (AID 636; in the data active = inhibition above about 31%). The note with it: absorbance 615 nm, about 18 h, stronger effect = higher value.
The nature of experiment [6]: growth suppression of yeast trafficking mutant, preliminary HTS, modulators of trafficking downstream of Golgi apparatus project, 1536-format plate, OD 615 nm (AID 637; in the data active = inhibition above about 30%). The note with it: yeast transport mutant growth, absorbance 615 nm, 18 h; stronger effect = higher value.
Setting [7] is: H69AR cells + 2 uM doxorubicin, measured here: viability with 2 uM doxorubicin, stronger effect = lower value.
Where [8] appears, read: H69AR cells, compound alone cytotoxicity.

Activity calls are given as the source filed them.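 The calls were made as follows, unless noted: active = viability at or below 30% in both replicate assays; inconclusive = viability at or below 30% in just one of the two assays; inactive = the rest.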

A word on the viability: it is a read-out of living cells in per cent, often relative to untreated cells. As a reminder, the inhibition is the drop in the measured response relative to a control, in per cent.

Take `CC(C)NCC(O)COc1cccc2[nH]ccc12` (stereo unspecified): the viability is 111% (inactive) in experiment [1]; 78.3% (inactive) in experiment [2]; 99.2% (inactive) in experiment [3]; 101% in experiment [4] (setting [7]); 99.2% in experiment [4] (setting [8]). Moreover, the differential viability (reversal) in experiment [4] (H69AR cells + 2 uM doxorubicin) was -1.55% (inactive). For the same molecule, the inhibition in experiment [5] was -3.25% (inactive); in experiment [6] it was -3.17% (inactive).
Turning to `COc1ccc(S(=O)(=O)N2CCCC(C(=O)NCc3ccccn3)C2)cc1` (stereo unspecified), the viability in experiment [1] is 146% (inactive); in experiment [2], 96.8% (inactive); in experiment [3], 95.5% (inactive); in experiment [4] (setting [7]), 91.6%; in experiment [4] (setting [8]) it was 95.5%. The differential viability (reversal) in experiment [4] (H69AR cells + 2 uM doxorubicin) was 3.92% (inactive). For the same molecule, the inhibition in experiment [5] is -1.43% (inactive); in experiment [6] it was -0.66% (inactive).
With `CC(=O)OCC(=O)[C@@]1(OC(C)=O)[C@@H](C)C[C@H]2[C@@H]3C[C@H](F)C4=CC(=O)C=C[C@]4(C)[C@@]3(F)[C@@H](O)C[C@@]21C`, the viability in experiment [1] was 119% (inactive); in experiment [2], 102% (inactive); in experiment [3] it was 94.5% (inactive); in experiment [4] (setting [7]), 89.5%; in experiment [4] (setting [8]), 94.5%. Also, in experiment [4] (H69AR cells + 2 uM doxorubicin), the differential viability (reversal) was 5.08% (inactive). For the same molecule, the values for the inhibition in experiment [5] and in experiment [6] were -1.69% (inactive) and 7.33% (inactive), respectively.
With `CC(C)C12CN3CC(C(C)C)(CN(C1)C3c1ccc3c(c1)OCO3)C2=O` (stereo unspecified), the viability was 117% (inactive) in experiment [1]; 91.8% (inactive) in experiment [2]; 85.5% (inactive) in experiment [3]; 86.2% in experiment [4] (setting [7]); 85.5% in experiment [4] (setting [8]). Besides, the differential viability (reversal) in experiment [4] (H69AR cells + 2 uM doxorubicin) is -0.655% (inactive). In addition, the values for the inhibition in experiment [5] and in experiment [6] were -1.6% (inactive) and 0.18% (inactive), respectively.
Turning to `NS(=O)(=O)c1ccc(CCNC(=O)CCC2COc3ccccc3O2)cc1` (stereo unspecified), the viability in experiment [1] was 90% (inactive); in experiment [2], 105% (inactive); in experiment [3], 95.8% (inactive); in experiment [4] (setting [7]), 87.5%; in experiment [4] (setting [8]), 95.8%. Besides, the differential viability (reversal) in experiment [4] (H69AR cells + 2 uM doxorubicin) is 8.33% (inactive). The values for the inhibition in experiment [5] and in experiment [6] were -5.62% (inactive) and 0.16% (inactive), respectively.
As to `O=S(=O)(c1ccc2c(c1)OCCO2)N1CCN(Cc2ccc3c(c2)OCO3)CC1`, the viability is 112% (inactive) in experiment [1]; 105% (inactive) in experiment [2]; 88.4% (inactive) in experiment [3]; 95.1% in experiment [4] (setting [7]); 88.4% in experiment [4] (setting [8]). The differential viability (reversal) in experiment [4] (H69AR cells + 2 uM doxorubicin) is -6.71% (inactive). Moreover, the results for the inhibition in experiment [5] and in experiment [6] were -3.24% (inactive) and 1.09% (inactive), respectively.
Consider `COP(C)(=O)c1c(C)nn(-c2ccccc2)c1C` (stereo unspecified), for which the viability was 122% (inactive) in experiment [1]; 104% (inactive) in experiment [2]; 96.3% (inactive) in experiment [3]; 94.5% in experiment [4] (setting [7]); 96.3% in experiment [4] (setting [8]). For the same molecule, the differential viability (reversal) in experiment [4] (H69AR cells + 2 uM doxorubicin) was 1.8% (inactive). The inhibition is 0.39% (inactive) in experiment [5] and 1.15% (inactive) in experiment [6].
On to `O=C(Nc1ccc(NC(=O)C2CC2)cn1)c1ccccc1Cl`, for which the viability in experiment [1] was 101% (inactive); in experiment [2], 98.7% (inactive); in experiment [3], 98.5% (inactive); in experiment [4] (setting [7]), 91.4%; in experiment [4] (setting [8]), 98.5%. Moreover, the differential viability (reversal) in experiment [4] (H69AR cells + 2 uM doxorubicin) is 7.09% (inactive). Also, the inhibition in experiment [5] is -2.13% (inactive); in experiment [6] it was -2.91% (inactive).
Regarding `CC(C)(C)C(=O)NC1CCN(C(=O)N2CCCC2)CC1`, the viability was 93% (inactive) in experiment [1]; 102% (inactive) in experiment [2]; 94.5% (inactive) in experiment [3]; 83.2% in experiment [4] (setting [7]); 94.5% in experiment [4] (setting [8]). In experiment [4] (H69AR cells + 2 uM doxorubicin), the differential viability (reversal) was 11.3% (inactive). Also, the inhibition in experiment [5] is -8.24% (inactive); in experiment [6], 2.91% (inactive).
With `CN(c1ccc(OCc2nnc(-c3ccccc3)o2)cc1)S(=O)(=O)c1ccccc1`, the viability in experiment [1] was 99% (inactive); in experiment [2], 96.6% (inactive); in experiment [3] it was 82.9% (inactive); in experiment [4] (setting [7]), 80.5%; in experiment [4] (setting [8]), 82.9%. In addition, the differential viability (reversal) in experiment [4] (H69AR cells + 2 uM doxorubicin) was 2.42% (inactive). For the same molecule, the inhibition is -7.7% (inactive) in experiment [5] and -5.45% (inactive) in experiment [6].
As to `O=C(Nc1ccc(F)cc1)N(CCCN1CCOCC1)Cc1cc2cc3c(cc2[nH]c1=O)OCO3`, the viability was 85% (inactive) in experiment [1]; 105% (inactive) in experiment [2]; 90.8% (inactive) in experiment [3]; 83.1% in experiment [4] (setting [7]); 90.8% in experiment [4] (setting [8]). In experiment [4] (H69AR cells + 2 uM doxorubicin), the differential viability (reversal) was 7.71% (inactive). For the same molecule, the inhibition in experiment [5] is -7.97% (inactive); in experiment [6], 2.55% (inactive).
As to `NS(=O)(=O)c1cc2c(cc1C(F)(F)F)NCNS2(=O)=O`, the viability in experiment [1] is 100% (inactive); in experiment [2], 91% (inactive); in experiment [3], 109% (inactive); in experiment [4] (setting [7]) it was 101%; in experiment [4] (setting [8]) it was 109%. Moreover, in experiment [4] (H69AR cells + 2 uM doxorubicin), the differential viability (reversal) is 8.31% (inactive). The values for the inhibition in experiment [5] and in experiment [6] were 1.17% (inactive) and 3.33% (inactive), respectively.

For the origin of these results see PubChem BioAssay.
